Results as given in ChEMBL document CHEMBL1143810, “Synthesis and antimalarial evaluation of a series of piperazinyl flavones” (Bioorg Med Chem Lett, 2007).
pIC50: −log10 of the molar value.

Columns and labels:
Plasmodium falciparum [1] = assay: Antiplasmodial activity against Plasmodium falciparum D6; assay type: functional, organism-based
MRC5 = assay: Cytotoxicity against MRC5 cells; assay type: cell-based, Homo sapiens; details: for pIC50: Homo sapiens, MRC5
How it was run: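 MRC5 cells were cultured for 5 days in the presence of drug, with viability read by colorimetric MTT. IC50 was taken from the concentration–response curve and is the mean of three independent experiments.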

[2] = Selectivity index, ratio of IC50 for MRC5 cells to IC50 for Plasmodium falciparum FcB1; assay type: functional
How it was run: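 Ratio of MRC5 IC50 to P. falciparum FcB1 IC50. MRC5 IC50 came from a 5-day drug exposure read by MTT. Parasite IC50 came from [³H]hypoxanthine incorporation in erythrocyte cultures. Both were taken from concentration–response curves as means of three independent experiments.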

Plasmodium falciparum [3] = assay: Antiplasmodial activity against Plasmodium falciparum FcB1; assay type: functional, organism-based
How it was run: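 P. falciparum FcB1 (chloroquine-resistant) was kept in continuous culture in human erythrocytes. Growth inhibition was read by [³H]hypoxanthine incorporation. IC50 was taken from the drug concentration–response curve and is the mean of three independent experiments.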

Plasmodium falciparum [4] = assay: Antiplasmodial activity against chloroquine-resistant Plasmodium falciparum K1; assay type: functional, organism-based
How it was run: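 Parasites kept in continuous culture on human erythrocytes; growth measured by [3H]hypoxanthine incorporation. IC50 taken from the drug concentration–response curve, mean of three independent experiments.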

Plasmodium falciparum [5] = assay: In vitro antiplasmodial activity against Plasmodium falciparum Thai
Plasmodium yoelii [6] = assay: Antiplasmodial activity as reduced parasitaemia against Plasmodium yoelii N67 infected Swiss mice (Mus musculus) at 10 mg/kg peroral dose; assay type: functional; details: route oral
How it was run: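 4-day suppressive test in P. yoelii nigeriensis N67-infected mice, five per group. Dosing oral, once daily from day 0, 0.5 ml/mouse. Untreated group received vehicle only. Parasitemia read on day 4 from Diff Quick-stained blood smears. Percent inhibition calculated against untreated mice. Deaths counted at day 14.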

Plasmodium yoelii [7] = assay: Antiplasmodial activity as reduced parasitaemia against Plasmodium yoelii N67 infected Swiss mice (Mus musculus) at 50 mg/kg peroral dose; assay type: functional; details: route oral
How it was run: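 Peters 4-day suppressive test in mice infected with P. yoelii nigeriensis N67. Compound was given orally (0.5 ml) daily from day 0, at 10 or 50 mg/kg as per line. Groups had five mice, with a vehicle-only untreated group. Day-4 parasitemia was counted on Diff Quick-stained blood smears. % inhibition was calculated against untreated mice.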

Row | pIC50 (Plasmodium falciparum [1]) | pIC50 (Plasmodium falciparum [3]) | Structure (SMILES) | pIC50 (MRC5) | Ratio IC50 [2] | other results
1 | 6.74 |  | COc1ccc(-c2cc(=O)c3c(O)cc(OCC(=O)N4CCN(Cc5ccc(OC)c(OC)c5OC)CC4)cc3o2)cc1OCC(=O)N1CCN(Cc2ccc(OC)c(OC)c2OC)CC1 | 6.00 |  | 
2 | 5.62 |  | CCOC(=O)COc1cc(-c2cc(=O)c3c(O)cc(OCC(=O)N4CCN(Cc5cccc(OC)c5OC)CC4)cc3o2)ccc1OC |  |  | 
3 | 5.27 |  | CCOC(=O)COc1cc(OCC(=O)N2CCN(Cc3ccc(OC)c(OC)c3OC)CC2)c2c(=O)cc(-c3ccc(OC)c(OCC(=O)OCC)c3)oc2c1 |  |  | 
4 | 5.28 |  | COc1ccc(-c2cc(=O)c3c(O)cc(OCC(=O)N4CCN(Cc5ccc(OC)c(OC)c5OC)CC4)cc3o2)cc1O |  |  | 
5 | 5.02 |  | CCOC(=O)COc1cc(-c2cc(=O)c3c(O)cc(OCC(=O)N4CCN(Cc5ccccc5)CC4)cc3o2)ccc1OC |  |  | 
6 | 5.22 |  | CCOC(=O)COc1cc(-c2cc(=O)c3c(O)cc(OCC(=O)N4CCN(Cc5ccc(Cl)cc5)CC4)cc3o2)ccc1OC |  |  | 
7 |  | 5.37 | CCOC(=O)COc1cc(-c2cc(=O)c3c(O)cc(OCCN4CCN(Cc5ccc(OC)c(OC)c5OC)CC4)cc3o2)ccc1OC | 4.74 | 4.2 | 
8 |  | 5.74 | CCOC(=O)COc1cc(-c2cc(=O)c3c(O)cc(OCC(=O)N4CCN(C(=O)OC(C)(C)C)CC4)cc3o2)ccc1OC | 5.42 | 2.1 | 
9 |  | 5.05 | CCOC(=O)COc1cc(-c2cc(=O)c3c(O)cc(OCC(=O)N4CCN(Cc5ccc(OC)cc5)CC4)cc3o2)ccc1OC |  |  | 
10 |  | 5.77 | CCOC(=O)COc1cc(-c2cc(=O)c3c(O)cc(OCC(=O)N4CCN(Cc5ccc(OC)cc5OC)CC4)cc3o2)ccc1OC | 5.25 | 3.3 | 
11 |  | 5.72 | CCOC(=O)COc1cc(-c2cc(=O)c3c(O)cc(OCC(=O)N4CCN(Cc5c(OC)cc(OC)cc5OC)CC4)cc3o2)ccc1OC | 5.02 | 5 | 
12 |  | 5.55 | CCOC(=O)COc1cc(-c2cc(=O)c3c(O)cc(OCC(=O)N4CCN(Cc5ccc(OCc6ccccc6)c(OC)c5OC)CC4)cc3o2)ccc1OC | 5.00 | 3.6 | 
13 | 5.40 |  | CCOC(=O)COc1cc(-c2cc(=O)c3c(O)cc(OCC(=O)N4CCN(Cc5cc(OC)c(OC)c(OC)c5)CC4)cc3o2)ccc1OC |  |  | 
14 | 5.21 |  | CCOC(=O)COc1cc(O)c2c(=O)cc(-c3ccc(OC)c(OCC(=O)N4CCN(Cc5ccc(OC)c(OC)c5OC)CC4)c3)oc2c1 |  |  | 
15 | 5.33 |  | CCOC(=O)COc1cc(-c2cc(=O)c3c(O)cc(OCC(=O)N4CCN(Cc5ccc(OC)c(OC)c5)CC4)cc3o2)ccc1OC |  |  | 
16 |  | 5.55 | COc1ccc(-c2cc(=O)c3c(O)cc(OCC(=O)N4CCN(Cc5ccc(OC)c(OC)c5OC)CC4)cc3o2)cc1OC1CCCC1 | < 3.82 | >53 | 
17 |  | 4.72 | CCOC(=O)COc1cc(-c2cc(=O)c3c(O)cc(OCC(=O)N4CC[N+]([O-])(Cc5ccc(OC)c(OC)c5OC)CC4)cc3o2)ccc1OC |  |  | 
18 |  | 4.39 | CCOC(=O)COc1cc(-c2cc(=O)c3c(O)cc(OCC(=O)N4CC[N+](C)(Cc5ccc(OC)c(OC)c5OC)CC4)cc3o2)ccc1OC |  |  | 
19 |  | 5.41 | CCCCCCOc1cc(-c2cc(=O)c3c(O)cc(OCC(=O)N4CCN(Cc5ccc(OC)c(OC)c5OC)CC4)cc3o2)ccc1OC |  |  | 
20 |  |  | CCN(CC)CCCC(C)Nc1ccnc2cc(Cl)ccc12 (stereo unspecified) [CHLOROQUINE] |  |  | Activity (MRC5; human, mrc5): Active

Row | Structure (SMILES) | pIC50 (Plasmodium falciparum [1]) | pIC50 (Plasmodium falciparum [3]) | pIC50 (MRC5) | Ratio IC50 [2] | other results
21 | CCOC(=O)COc1cc(-c2cc(=O)c3c(O)cc(OCC(=O)N4CCN(Cc5ccc(O)c(OC)c5OC)CC4)cc3o2)ccc1OC |  | 6.22 | 5.00 | 16.7 | pIC50 (Plasmodium falciparum [4]): 6.40; pIC50 (Plasmodium falciparum [5]): 5.92
22 | CCOC(=O)COc1cc(-c2cc(=O)c3c(O)cc(OCC(=O)N4CCN(C)CC4)cc3o2)ccc1OC |  | 4.59 |  |  | 
23 | COc1ccc(CN2CCN(C(=O)COc3ccc4c(=O)cc(-c5cc(C(C)(C)C)c(O)c(C(C)(C)C)c5)oc4c3)CC2)c(OC)c1OC |  | 5.92 | < 3.82 | >125 | pIC50 (Plasmodium falciparum [4]): 6.40; inhibition in vivo at 10 mg/kg (Plasmodium yoelii [6]): 24.1%; inhibition in vivo at 50 mg/kg (Plasmodium yoelii [7]): 38.5%; pIC50 (Plasmodium falciparum [5]): 6.05
24 | COc1ccc(CN2CCN(C(=O)COc3ccc4c(=O)cc(-c5ccccc5)oc4c3)CC2)c(OC)c1OC |  | 4.89 |  |  | 
25 | COc1ccc(CN2CCN(C(=O)COc3cc(O)c4c(=O)cc(-c5ccccc5)oc4c3)CC2)c(OC)c1OC |  | 4.85 |  |  | 
26 | CCOC(=O)COc1cc(-c2cc(=O)c3c(O)cc(OCC(=O)N4CCN(Cc5ccc(OC)c(OC)c5OC)CC4)cc3o2)ccc1OC | 6.30 | 6.00 | < 4.15 | >140 | pIC50 (Plasmodium falciparum [4]): 4.89; inhibition in vivo at 10 mg/kg (Plasmodium yoelii [6]): 27.1%; inhibition in vivo at 50 mg/kg (Plasmodium yoelii [7]): 43.1%; pIC50 (Plasmodium falciparum [5]): 4.89
27 | COc1ccc(-c2cc(=O)c3c(O)cc(OCC(=O)N4CCN(Cc5ccc(OC)c(OC)c5OC)CC4)cc3o2)cc1OCC(=O)OC(C)(C)C |  | 5.77 | < 3.85 | >82 | pIC50 (Plasmodium falciparum [4]): 5.85; pIC50 (Plasmodium falciparum [5]): 5.82
